Sampled rows, rich in hits. Any-hit rate of the full collection: about 1.9%.
HGIII-sPLA2 inh – Blocks human group III sPLA2 activity; Q9NZ20; QFRET BODIPY PC-A2 liposome hydrolysis, fluorescence; inhibition, % at 12.2 µM; 0.56% of 370,000 active; AID 743126;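 active = inhibition above mean plus 3 SD of compounds lying within the high and low control bounds, cut at about 19% in these data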;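 also: 0% = median of test compound wells and 100% = no enzyme DMSO wells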
Target sequence (Q9NZ20 whole entry, looked up): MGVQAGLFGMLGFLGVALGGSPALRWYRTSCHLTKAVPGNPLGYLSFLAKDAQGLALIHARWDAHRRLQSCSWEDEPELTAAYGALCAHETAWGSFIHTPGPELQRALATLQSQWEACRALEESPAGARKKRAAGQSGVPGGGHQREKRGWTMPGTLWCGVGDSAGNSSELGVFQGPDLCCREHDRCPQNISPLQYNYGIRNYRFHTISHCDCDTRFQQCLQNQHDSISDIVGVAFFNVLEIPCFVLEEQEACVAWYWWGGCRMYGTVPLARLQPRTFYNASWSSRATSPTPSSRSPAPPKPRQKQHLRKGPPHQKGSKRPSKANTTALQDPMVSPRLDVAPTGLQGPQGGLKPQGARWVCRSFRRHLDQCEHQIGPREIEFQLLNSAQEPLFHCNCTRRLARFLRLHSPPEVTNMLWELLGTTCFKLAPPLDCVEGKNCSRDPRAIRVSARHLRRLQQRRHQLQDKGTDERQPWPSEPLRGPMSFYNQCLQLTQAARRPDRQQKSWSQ
PLC-beta3 inh – inhibitors of human phospholipase C beta3; Q01970; inhibition, % at 12.2 µM; Purified PLC-beta3, fluorogenic substrate, fluorescence; AID 720704; 0.18% of 370,000 active; in the data active = inhibition above about 11%;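 also: 0% = median of compound wells on plate and 100% = full blocker control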
PLCg1 inh – inhibitors of human phospholipase C gamma1; 0.84% of 370,000 active; purified PLC-gamma1, fluorogenic substrate, fluorescence; P19174; inhibition, % at 12.2 µM; in the data active = inhibition above about 9.5%
Tb MetRS inh – blocks T. brucei methionyl-tRNA synthetase activity; purified T. brucei MetRS, ATP depletion, Kinase-Glo luminescence; inhibition, % at 11.9 µM; 0.4% of 360,000 active;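 active = inhibition above a per-plate cutoff of the control wells' mean inhibition plus 3 SD, cut at about 5.5% in these data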;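 also: 0% = DMSO wells median and 100% = median of wells with control inhibitor compound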
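Test system: purified T. brucei MetRS enzyme. Also added: ATP, methionine and E. coli bulk tRNA substrates. Compound: 11.9 µM single point. Schedule: 15 min enzyme-compound preincubation, 2 h reaction, 10 min detection, 25 °C. Signal: luciferase luminescence of residual ATP, Kinase-Glo. Evaluation: percent inhibition versus plate control medians. Controls: DMSO wells, low control.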
sPLA2 confirm – human GIII-sPLA2 inhibition, confirmation; inhibition, % at 12.2 µM; 34% of 2,000 active; recombinant hGIII-sPLA2, BODIPY PC-A2 QFRET fluorescence; shares compounds with HGIII-sPLA2 inh;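 active = mean inhibition across triplicates above the hit cutoff set in the earlier primary screen, cut at about 19% in these data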;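 also: 0% = enzyme with DMSO and 100% = DMSO wells lacking enzyme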
BODIPY interf – 535nm fluorescence interference, HGIII-sPLA2 counter-screen | shares compounds with HGIII-sPLA2 inh | BODIPY FL product fluorescence interference, QFRET | inhibition, % at 12.2 µM | 8.5% of 2,000 active;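 active = average inhibition above the solvent-only control mean plus 3 SD, cut at about 6% in these data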;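 also: 0% = DMSO with substrate plus product and 100% = DMSO with substrate alone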
535nm interf DR – 535nm optical interference dose response, HGIII-sPLA2 counter-screen. shares compounds with HGIII-sPLA2 inh. BODIPY FL product fluorescence interference, cell-free. IC50, µM. 240 tested, under 10 active. AID 743455;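 active = IC50 at or below 10 µM; inactive = IC50 above 10 µM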
* = called active by the depositor; . = no result shown.

SMILES | HGIII-sPLA2 inh | PLC-beta3 inh | PLCg1 inh | Tb MetRS inh | sPLA2 confirm | BODIPY interf | others
Cc1cc(-n2c(C)cc(C(=O)CSc3ncnc4ccccc34)c2C)no1 | -5 | -30 | -26 | -2 | . | .
C[C@H](O)[C@@H]1CN2CCc3c([nH]c4ccccc34)[C@@H]2C[C@@H]1N(C)C(=O)Nc1ccccc1 | -4 | -136 | -113 | 2 | . | .
CC(C)(C)c1ccc(-c2nnc(SCC(=O)Nc3ccc(Oc4ccccc4)cc3)n2Cc2ccco2)cc1 | -4 | 2 | -2 | . | . | .
COc1cc(OC)c(C2C(C#N)=C(C)NC(C)=C2C#N)c(C(=O)O)c1 | 24* | -112 | -79 | 2 | 1 | -5
COC(=O)[C@]12C[C@H](CC(=O)NCc3cccc(C(F)(F)F)c3)C(=O)N(Cc3ccc(Cl)cc3Cl)C1=C[C@H](C1CCCC1)O[C@@H]2C | 5 | 3 | 0 | . | . | .
Cn1c(-c2cc3c(C(F)(F)F)nn(C)c3s2)n[nH]c1=S | 13 | -263 | -210 | 1 | . | .
Cc1c(C)n(CCC#N)c2ccccc12 | 21* | -3 | -1 | 0 | 9 | -2
Cc1ccc(C)c(N2CCN(S(=O)(=O)c3c(C)noc3/C=C/N(C)C)CC2)c1 | 23* | -3 | -2 | -1 | 29* | -8 | 535nm interf DR=>122
Cc1ccc(C(=O)NNC(=S)NC(=O)c2ccco2)cc1 | 22* | -4 | -1 | 0 | 32* | -7 | 535nm interf DR=>122
CCCC(=O)NC(c1ccccc1)c1ccc2cccnc2c1O (stereo not given) | 29* | -38 | -16 | -2 | 17 | -11
Cc1cc(C)n(CCNC(=O)[C@@H](Cc2ccccc2)NC(=O)[C@H]2O[C@@H](n3ccc(=O)[nH]c3=O)[C@H](O)[C@@H]2O)n1 | 17 | -2 | 2 | . | . | .
CCCCN1C(=O)Cc2c1nc(N)c1c(N)nc(N(CCC)CCC)c(C#N)c21 | 28* | -228 | -166 | -1 | 11 | -8
Cc1ccc(C(=O)Oc2oc(-c3ccccc3)nc2C=Nc2ccc(N(C)C)cc2)cc1 | 14 | -3 | -5 | 1 | . | .
O=C(NCCN1CCOCC1)c1cc(Sc2ccccc2Cl)nc2ccccc12 | 19* | -14 | -13 | . | -2 | -17
Nc1ncnc2c1ncn2[C@@H]1O[C@H](CO)[C@@H](O)[C@@H]1O | 7 | 7 | 7 | 0 | . | .
CC(NC(=S)NC1CCCCC1)C(c1cccs1)N1CCOCC1 (stereo not given) | 24* | -11 | -2 | -1 | 19 | -3
O=C(c1cccs1)N1CCC(C(=O)N2CCN(Cc3ccc4c(c3)OCO4)CC2)CC1 | -1 | 2 | 3 | -1 | . | .
O=C(NNC(=O)C1CCN(S(=O)(=O)c2c(Cl)cccc2Cl)CC1)c1ccccc1O | 25* | -28 | -25 | 0 | 14 | -3
Cc1ccnc(SCc2cc(=O)c(OC(=O)c3ccc([N+](=O)[O-])cc3)co2)n1 | 16 | 1 | 4 | . | . | .
Clc1ccc2[nH]c3c(NCC4CCCO4)ncnc3c2c1 (stereo not given) | -12 | -23 | -20 | . | . | .
CCN(CC)S(=O)(=O)c1ccc(C)c(NC(=S)NNC(=O)C2CC2)c1 | 20* | 4 | 4 | 0 | 23* | -6
O=C(OCC#CCSc1nnc(-c2cccc3ccccc23)o1)c1ccc(Cl)c(C(F)(F)F)c1 | 4 | -2 | -2 | . | . | .
NC(=O)c1c(N)[nH]c(C(=O)c2ccccc2)c1-c1ccc2c(c1)OCO2 | 7 | -11 | -8 | . | . | .
Clc1ccc(-c2csc(N3CCCCCC3)n2)cc1 | 23* | 8 | -1 | -1 | 27* | 6.7*
O=C(N/N=C/c1cc(Br)cc(Br)c1O)c1cccc(N2CCCC2=O)c1 | 28* | -44 | -25 | -1 | 24* | 4
SMILES | HGIII-sPLA2 inh | PLC-beta3 inh | PLCg1 inh | Tb MetRS inh | sPLA2 confirm | BODIPY interf | others
COc1ccc2nc(NNC(=O)C3COc4ccccc4O3)sc2c1 (stereo not given) | 22* | -25 | -21 | 0 | 18 | 2
CO/N=C1\CCn2c1c(C)c1ccccc12 | 20* | -9 | -1 | -1 | 14 | -7
COc1ccc(C(=O)C2CCN(c3ncnc4sccc34)CC2)cc1 | -6 | -4 | 0 | . | . | .
COC(=O)[C@]12C[C@H](CC(=O)N3CCOCC3)C(=O)N(CCc3ccc(OC)c(OC)c3)C1=C[C@H](C(C)C)O[C@@H]2C1CC1 | -3 | 3 | 3 | . | . | .
Cc1cccc(N2C(=O)CCC2=O)n1 | 20* | 1 | 1 | -1 | 5 | -5
CCOC(=O)COc1ccc(S(=O)(=O)N2CCN(c3ccccc3F)CC2)cc1 | -6 | 1 | 2 | -2 | . | .
C/C(=N\NC(=O)c1nnn(-c2nonc2N)c1CN(C)c1ccccc1)c1ccccc1O | 24* | -45 | -26 | 0 | 33* | -2 | 535nm interf DR=>122
O=C(NCc1ccccc1Cl)C1CCC(CNS(=O)(=O)c2cccc3cccnc23)CC1 (stereo not given) | 5 | -10 | -2 | . | . | .
CN1CCN(C(=O)CSc2nc(-c3ccco3)cc(C(F)(F)F)n2)CC1 | -7 | -2 | -4 | 1 | . | .
C=CCOc1ccc(C2C3=C(CCCC3=O)N(CC(=O)O)C3=C2C(=O)CCC3)cc1OCC | 1 | -19 | -14 | 0 | . | .
C[C@@H]1CCCCO[C@H](CN(C)C(=O)CCC(F)(F)F)[C@H](C)CN([C@@H](C)CO)C(=O)c2cc(NS(=O)(=O)c3ccc(Cl)cc3)ccc2O1 | -30 | -5 | -1 | . | . | .
COCCNCCCOc1ccc(C(C)(C)c2ccccc2)cc1 | 22* | 2 | 1 | -1 | -11 | -27
O=C(N/N=C/c1cccnc1)c1ccccc1[N+](=O)[O-] | 19* | 4 | -2 | 0 | 5 | -2
Cc1ccc(C(=O)NC(=S)NNC(=O)c2ccccc2)cc1 | 24* | -4 | 4 | -1 | 40* | -4 | 535nm interf DR=>122
CC(C)CCC(CCNCc1ccccn1)c1ccc2c(c1)OCO2 (stereo not given) | 23* | 0 | 7 | 0 | -25 | -26
Brc1ccc(C=Nc2ccc3c(c2)OCCOCCOCCO3)s1 | 24* | -4 | -2 | 0 | 6 | -9
CS(=O)(=O)N1CCN(c2ccc([N+](=O)[O-])c(N3CCOCC3)c2)CC1 | 6 | 3 | 3 | 0 | . | .
COC(=O)[C@]12C[C@H](CC(=O)N3CCCCC3)C(=O)N(Cc3ccc4c(c3)OCO4)C1=C[C@H](C(C)C)O[C@@H]2C1CC1 | 11 | 4 | -1 | . | . | .
COc1ccc(NC(=O)Nc2cnccn2)cc1 | 22* | -7 | 0 | 0 | 2 | -4
Cc1c(Cl)c(C(=O)NNC(=S)Nc2ccc(F)cc2)nn1C | 34* | 2 | 3 | 0 | 41* | 5 | 535nm interf DR=>122
C(=C\N1CCCCCC1)/c1nnnn1-c1ccc(-c2ccccc2)cc1 | 20* | -13 | -11 | 3 | 5 | -4
O=C(O)c1ccccc1Nc1cc(Cl)c2nonc2c1[N+](=O)[O-] | 6 | -1 | -1 | 0 | . | .
C=CCN(CC=C)C(=O)c1ccc2nc(Cc3ccc(OC)c(OC)c3)oc2c1 | -48 | -9 | -4 | 0 | . | .
O=C(Nc1ccccc1-c1ccccc1)C1CCCC1 | 20* | 1 | 6 | 0 | -2 | -8
CC(=O)OC12CCCN(C1)/C(=C/c1ccc(Cl)cc1)C2 (stereo not given) | 19 | -3 | 3 | . | . | .

Assay outcomes: PubChem BioAssay, The Scripps Research Institute Molecular Screening Center
